Data set [1] deals with HDAC6. As to conditions: cited from earlier work; for activity against HDAC6 (in words) / selectivity over HDAC1 (in words): Figure 1a.
In data set [2] the target is T1, HDAC6 (Homo sapiens, UniProt Q9UBN7).
T1 sequence (Q9UBN7 1-1215): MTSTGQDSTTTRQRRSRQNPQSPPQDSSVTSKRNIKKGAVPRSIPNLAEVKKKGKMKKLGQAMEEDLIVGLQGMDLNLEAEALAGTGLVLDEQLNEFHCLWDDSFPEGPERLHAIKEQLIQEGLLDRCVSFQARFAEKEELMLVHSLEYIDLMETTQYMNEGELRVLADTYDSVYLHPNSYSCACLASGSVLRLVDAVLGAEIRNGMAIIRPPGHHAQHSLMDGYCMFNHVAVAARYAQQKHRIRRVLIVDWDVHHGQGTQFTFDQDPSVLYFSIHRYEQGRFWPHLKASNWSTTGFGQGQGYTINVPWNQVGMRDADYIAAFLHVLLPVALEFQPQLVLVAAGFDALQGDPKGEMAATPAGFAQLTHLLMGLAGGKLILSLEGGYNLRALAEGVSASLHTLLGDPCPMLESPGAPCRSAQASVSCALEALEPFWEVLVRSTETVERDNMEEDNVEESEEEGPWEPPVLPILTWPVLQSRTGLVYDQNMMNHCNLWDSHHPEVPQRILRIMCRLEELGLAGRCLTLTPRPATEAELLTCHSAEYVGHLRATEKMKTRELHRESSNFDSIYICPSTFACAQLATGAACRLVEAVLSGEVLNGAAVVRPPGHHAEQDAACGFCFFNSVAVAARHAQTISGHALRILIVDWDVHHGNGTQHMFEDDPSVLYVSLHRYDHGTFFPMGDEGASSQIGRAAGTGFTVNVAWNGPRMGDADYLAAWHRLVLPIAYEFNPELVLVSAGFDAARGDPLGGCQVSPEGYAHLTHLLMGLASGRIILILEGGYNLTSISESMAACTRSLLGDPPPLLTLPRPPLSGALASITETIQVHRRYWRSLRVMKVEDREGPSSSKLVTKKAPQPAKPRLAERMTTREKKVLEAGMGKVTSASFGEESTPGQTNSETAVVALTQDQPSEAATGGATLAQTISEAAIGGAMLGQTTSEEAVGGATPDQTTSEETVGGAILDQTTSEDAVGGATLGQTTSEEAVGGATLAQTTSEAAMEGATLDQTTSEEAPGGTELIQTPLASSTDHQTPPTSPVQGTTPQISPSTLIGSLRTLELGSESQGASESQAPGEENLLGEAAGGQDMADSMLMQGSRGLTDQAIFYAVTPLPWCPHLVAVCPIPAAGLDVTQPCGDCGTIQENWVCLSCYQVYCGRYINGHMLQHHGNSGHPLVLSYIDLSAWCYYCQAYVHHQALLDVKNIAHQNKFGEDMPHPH
Kind of data set: HDAC1–11 enzyme assays. The format is biochemical. As to conditions: for HDAC6 activity (in words): Figure 1a, compared with phenylhydroxamate 1.

Data set [3] relates to acetylated α-tubulin. Kind of data set: α-Tubulin acetylation studies in HEK293 cells. In kind it is cell-based. To be noted: tested at 0.01, 0.1, 1, and 10 μM. In outline: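 HEK293 cells plated 24 h ahead and treated at 70% confluency with 10 nM–10 µM. Lysed in MPER with protease inhibitors; 2 µg protein boiled, run on 12% gel, transferred to PVDF. Blocked in 5% milk/TBST; anti-acetyl-tubulin 1:3000 overnight at 4 °C, then HRP secondary 1:5000; ECL. Reprobed for total α-tubulin at 1:1000. Densitometric ratio normalized to 10 µM reference HDAC6 inhibitor; n = 3–4; one-way ANOVA vs vehicle.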

Data set [4] concerns MDCK-MDR1 cell line. Kind of data set: Permeability studies in MDCK-MDR1 cells. In kind it is in vitro ADME. To be noted: MDCK-MDR1 cell line.
Data set [5] concerns MDR1. Kind of data set: Permeability studies in MDCK-MDR1 cells. In kind it is in vitro ADME. As to conditions: dog, MDCK-MDR1.
Data set [6] concerns MDR1 (P-gp). Kind of data set: Permeability studies in MDCK-MDR1 cells. In kind it is in vitro ADME. To be noted: dog, MDCK-MDR1, efflux ratio, MDCK-MDR1 cell line.
In data set [7] the test system is class IIa isoforms. Kind of data set: HDAC1–11 enzyme assays. The format is biochemical, human. As to conditions: Figure 2b and c. A digest of the protocol:
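Human full-length recombinant HDAC4, 5, 7 and 9 with fluorogenic Ac-LGK(TFA)-AMC substrate. Enzyme–compound preincubation 5–10 min, then 2 h at 30 °C. Developer added; fluorescence read at plateau. 10-dose, 3-fold dilutions from 30 µM, in duplicate. IC50 from sigmoidal fit.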

Data set [8] deals with acetylated histone 3. Kind of data set: Histone acetylation in N2a cells. To be noted: compared to vehicle. In kind it is cell-based. A digest of the protocol:
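N2a cells treated at 1 µM or 10 nM; reference HDAC inhibitors served as positive controls. Histones extracted by kit; protein by micro BCA. Samples denatured in reducing buffer at 95 °C for 5 min and blotted to PVDF. Blocked in 5% BSA/TBST 1 h at RT; primaries overnight: acetyl-H3 K9+K14 1:1000, histone 4 1:1000. Ratios normalized to vehicle; n = 4; one-way ANOVA vs vehicle.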

Data set [9] concerns acetylated α-tubulin. Kind of data set: α-Tubulin acetylation in N2a cells. The format is cell-based. As to conditions: compared to vehicle.
The nature of data set [10]: Brain/plasma pilot PK studies of TubA. The format is in vivo. To be noted: IV administration, WT mice.
The conditions of data set [11]: cited from earlier work.

SMILES strings stand for the structures. Some results are limits rather than exact numbers.

Usually IC50 stands for the point on the concentration scale where inhibition reaches its midpoint. Usually efflux ratio stands for a quotient of directional permeabilities that is used to spot active efflux. As usually defined, the Papp A→B is how fast a substance crosses the layer from the apical side. A lower Papp A→B goes with slow passage. A word on the Papp B→A: it is how fast a substance crosses the layer from the basolateral side.

In the case of `O=C(NO)c1ccccc1` [Compound 1, phenylhydroxamate, reference compound], the “selectivity over class I HDACs” value in data set [1] is recorded as “more than 10 fold”. Also, in data set [1] (read-out: IC50 against HDAC6), the IC50 was 115 nM.

Regarding `CCN(CC)Cc1ccc(C(=O)NO)cc1` [Compound 2, 4-[(Diethylamino)methyl]-N-hydroxybenzamide], the “HDAC6 activity (in words)” value in data set [2] is “reduced HDAC6 activity”.

On to `O=C(NO)c1ccc(CN2CCCC2)cc1` [Compound 3, N-Hydroxy-4-(pyrrolidin-1-ylmethyl)benzamide], for which the “HDAC6 activity (in words)” value in [2] is “reduced HDAC6 activity”.

For the molecule `O=C(NO)c1ccc(Cn2cccc2)cc1` [Compound 4, 4-(1-Pyrrolylmethyl)-N-hydroxybenzamide], in data set [1], the “activity against HDAC6 (in words)” value is reported as “nanomolar activity” and the “selectivity over HDAC1 (in words)” value is “high selectivity”.

As to `O=C(NO)c1ccc(Cn2ccc3ccccc32)cc1` [Compound 5, 4-(1-Indolylmethyl)-N-hydroxybenzamide], in data set [1], the “activity against HDAC6 (in words)” value is listed as “nanomolar activity” and the “selectivity over HDAC1 (in words)” value is reported as “high selectivity”.

`O=C(NO)c1ccc(Cn2cccn2)cc1` [Compound 6, 4-(1-Pyrazolylmethyl)-N-hydroxybenzamide]: the “concentration at which acetylated α-tubulin levels are elevated” value (“concentration” below) in data set [3] turned out to be 10 µM. In data set [4], the “Papp(A−B)” value is listed as 7.35 10^−6, cm/s; the “Papp(B−A)” value was 5.24 10^−6, cm/s; the efflux ratio was found to be 0.70.

For the molecule `CN(C)c1ccc(Cc2ccc(C(=O)NO)cc2)cc1` [Compound 7, 4-[4-(Dimethylamino)benzyl]-N-hydroxybenzamide], the “concentration” value in data set [3] came out at 10 µM. Also, the efflux ratio in [4] turned out to be 0.63. In addition, in data set [5], the Papp A→B at 2 h is 17.6 ×10⁻⁶ cm/s and the Papp B→A at 2 h was determined as 11 ×10⁻⁶ cm/s. Further, the efflux ratio at 2 h in data set [6] is less than 1.

On to `Cc1nc2ccc(F)cc2n1Cc1ccc(C(=O)NO)cc1` [Compound 8, 4-[(6-Fluoro-2-methyl-1-benzimidazolyl)methyl]-N-hydroxybenzamide], for which, in data set [7], the “activity against the class IIa isoforms (in words)” value was “strong activity”. Besides, the efflux ratio in [4] was 3.23. In [5], this molecule registered a Papp A→B at 2 h of 4.44 ×10⁻⁶ cm/s and a Papp B→A at 2 h of 13.4 ×10⁻⁶ cm/s. Also, in data set [6], the efflux ratio at 2 h is greater than 2.5.

With `Cc1nc2ccccc2n1Cc1ccc(C(=O)NO)cc1F` [Compound 9, 3-Fluoro-N-hydroxy-4-[(2-methyl-1-benzimidazolyl)methyl]-benzamide], the “activity against the class IIa isoforms (in words)” value in [7] was “strong activity”. Also, the efflux ratio in data set [4] is recorded as 4.23. Further, in data set [5], the Papp A→B at 2 h came out at 3.89 ×10⁻⁶ cm/s and the Papp B→A at 2 h is 13.2 ×10⁻⁶ cm/s. In addition, the efflux ratio at 2 h in data set [6] was greater than 2.5.

With `O=C(NO)c1ccc(CN2CCc3ccc(Cl)cc32)cc1` [Compound 10, 4-[(6-Chloroindolin-1-yl)methyl]-N-hydroxybenzamide], in data set [3], the “concentration” value was 1 µM. Further, in data set [4], the efflux ratio is reported as 0.62. In data set [5], this molecule showed an apical-to-basolateral permeability (Papp A→B) at 2 h of 9.14 ×10⁻⁶ cm/s and a Papp B→A at 2 h of 5.54 ×10⁻⁶ cm/s. The efflux ratio at 2 h in data set [6] was less than 1.

Regarding `O=C(NO)c1ccc(CN2CCc3ccc(F)cc32)cc1` [Compound 11, 4-[(6-Fluoroindolin-1-yl)methyl]-N-hydroxybenzamide], in [3], the “concentration” value amounted to 1 µM. For the same molecule, the efflux ratio in data set [4] worked out at 1.05. In data set [5], this molecule displayed a Papp A→B at 2 h of 10.5 ×10⁻⁶ cm/s and a Papp B→A at 2 h of 11.1 ×10⁻⁶ cm/s. For the same molecule, the efflux ratio at 2 h in data set [6] was less than 1.

As for `Cn1c(NCc2ccc(C(=O)NO)cc2)nc2ccccc21` [Compound 12, N-Hydroxy-4-[[(1-methyl-1H-benz[d]imidazol-2-yl)amino]-methyl]benzamide], the efflux ratio in [4] was determined as 2.95. In [5], this molecule came in with a Papp A→B at 2 h of 0.66 ×10⁻⁶ cm/s and a Papp B→A at 2 h of 2.05 ×10⁻⁶ cm/s. Moreover, the efflux ratio at 2 h in data set [6] is greater than 2.5.

Take `CC(/C=C/C(=O)NO)=C\[C@@H](C)C(=O)c1ccc(N(C)C)cc1` [TSA, Trichostatin A, reference compound]: in data set [8], the “levels of acetylated histone 3 to histone 4” value is “increased levels of both acetylated α-tubulin and acetylated histone H3 significantly”. Besides, the “ratio of acetylated α-tubulin to α-tubulin” value in [9] was “increased levels of both acetylated α-tubulin and acetylated histone H3 significantly”.

Take `CN1CCc2c(c3ccccc3n2Cc2ccc(C(=O)NO)cc2)C1` [TubA, tubastatin A, reference compound]: the brain/plasma ratio in data set [10] (8 min) was 0.15. Also, in [10] (60 min), the brain/plasma ratio is 0.86. Further, in [2] (Figure 2b and c), the “selectivity against HDAC8 (in words)” value is recorded as “poorer selectivity”; the “selectivity against the class I HDACs 1, 2, and 3 (in words)” value is given as “high selectivity”. Besides, in [11], the AUCbrain/AUCplasma is reported as 0.18. For the same molecule, the efflux ratio in [4] is on record as 9.83. In data set [5], this molecule displayed a Papp A→B at 2 h of 2 ×10⁻⁶ cm/s and a Papp B→A at 2 h of 19.7 ×10⁻⁶ cm/s.
